Experimental data gathered from unrelated publications.
Each line is one published result; the experiments were not run side by side.
Observed: cell growth or viability

COc1cc2c(cc1OS(N)(=O)=O)CCN(Cc1cccc([N+](=O)[O-])c1)C2  GI50 (DU-145; WST-1; 96 h): 3030 nM
CC(C)C[C@H](NC(=O)[C@H](Cc1ccccc1)NC(=O)c1cnccn1)B(O)O  IC50 (MOLT-4; ATP luminescence): 3.7 nM
COc1ccc(CN2CCc3cc(OS(N)(=O)=O)c(OC)cc3C2)cc1OC  GI50 (DU-145; WST-1; 96 h): 8540 nM
COc1ccc(-c2ccc(-c3ccc(C(=N)N)nc3)s2)cc1  GI50 (SF-295; SRB): 1710 nM
CC(=O)O[C@@]12CO[C@@H]1C[C@H](O)[C@@]1(C)C(=O)[C@H](O)C3=C(C)[C@@H](OC(=O)[C@H](O)[C@@H](NC(=O)OC(C)(C)C)c4ccccc4)C[C@@](O)([C@@H](OC(=O)c4ccccc4)[C@H]21)C3(C)C  inhibition (LNCaP; trypan blue; 3 nM, 72 h): > 65%
O=C(O)/C=C/c1cccc(C(c2c[nH]c3ccccc23)c2c[nH]c3ccccc23)c1  inhibition (DU-145; MTT; 100 µM, 48 h): 28%
COc1ccc(CN2CCc3cc(OS(N)(=O)=O)c(OC)cc3C2)cc1  GI50 (DU-145; WST-1; 96 h): 57200 nM
Cc1cccc2c(C(c3ccc(/C=C/C(=O)O)s3)c3c[nH]c4c(C)cccc34)c[nH]c12  inhibition (DU-145; MTT; 100 µM, 48 h): 78%
COc1cc2c(cc1O)CCN(Cc1cccc(O)c1)C2  GI50 (DU-145; WST-1; 96 h): > 100000 nM
COc1ccc(-c2ccc(-c3ccc(C(=N)N)nc3)s2)cc1Cl  GI50 (SF-295; SRB): 1800 nM
O=C(O)c1ccc(C(c2c[nH]c3ccccc23)c2c[nH]c3ccccc23)cc1  inhibition (DU-145; MTT; 100 µM, 48 h): 34%
COc1cc2c(cc1O)CCN(Cc1cccc([N+](=O)[O-])c1)C2  GI50 (DU-145; WST-1; 96 h): > 100000 nM
COc1cc(Nc2nccc(-c3cnn4nc(OC)ccc34)n2)cc(C(F)(F)F)c1  IC50 (MOLT-4; ATP luminescence): 270 nM
COc1cccc(Oc2ccccc2NC(=O)CNC(=O)c2cccc3ccccc23)c1  GI50 (MOLT-4; SRB; 48 h): 661 nM
Cn1cc(C(c2ccc(C(=O)O)cc2)c2cn(C)c3ccccc23)c2ccccc21  inhibition (DU-145; MTT; 100 µM, 48 h): ~20%
O=C1Nc2ccccc2C1=NNc1nnc2n1N=C(c1ccccc1)CS2  inhibition (DU-145; SRB; 10 µM): 16%
